Compounds with a hit are over-represented: about 2.3% of the library has one in this group of screens.
LMPTP block: LMPTP phosphatase inhibitors, primary screen, biochemical, fluorescence intensity, uHTS. Low molecular weight phosphotyrosine protein phosphatase (Homo sapiens), P24666. recombinant LMPTP-A, OMFP fluorogenic substrate. inhibition, % at 20 µM. 360,000 tested, 0.22% active. AID 651560, 2012;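 active = compounds that cut the enzyme signal by at least half of the control window in the single-dose screen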
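Test system: LMPTP-A phosphatase enzyme. Amount: LMPTP-A at 0.625 nM final in the reaction. Reagent: OMFP substrate, 400 µM final. Times: 50 min at room temperature. Signal: endpoint fluorescence intensity from OMFP dephosphorylation. Read-out basis: % inhibition. Benchmarks: no-enzyme and uninhibited controls.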
Scp-1 inhibitor: Scp-1 phosphatase inhibitors, primary screen, biochemical, colorimetric, uHTS; inhibition, % at 20 µM; Recombinant Scp1, phosphopeptide, malachite green phosphate absorbance; Carboxy-terminal domain RNA polymerase II polypeptide A small phosphatase 1 (Homo …; AID 493091, 2011; 340,000 tested, 0.88% active;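 active = inhibition above about 50% at 20 µM, limit read from the data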
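System: SCP-1 catalytic domain; Reagent: Phospho 17-mer peptide substrate; Doses: one concentration, 20 µM, with 1.0% DMSO; Incubation: 45 min room-temperature reaction, 5 min colour, 30 min stabiliser; Signal: Phosphate-binding colour reagent, absorbance read at 630 nm.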
SUMO1 PPI mod: modulators of SUMO1 protein-protein interactions, primary screen, biochemical, uHTS | Small ubiquitin-related modifier 1 (Homo sapiens), P63165 | SUMO1 binding to a labelled peptide, TR-FRET, 1 h | inhibition, % at 20 µM | 360,000 tested, 0.33% active | AID 602429, 2012; in the data active = inhibition above about 37%
DNMT1 inh: human DNMT1 methyltransferase inhibitors, primary screen, biochemical, molecular beacon, fluorescence, HinP1I cleavage, uHTS. inhibition (reported as % activation of signal), % at 10 µM. 360,000 tested, 0.83% active. AID 588458, 2011. DNA (cytosine-5)-methyltransferase 1 (Homo sapiens), P26358; in the data active = inhibition above about 50%
STEP block: STEP phosphatase inhibitors, primary screen, biochemical, fluorescence intensity, uHTS; AID 588621, 2011; recombinant STEP, OMFP fluorogenic substrate; 360,000 tested, 0.25% active; inhibition, % at 20 µM; Tyrosine-protein phosphatase non-receptor type 5 (Homo sapiens), P54829;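 active = inhibition at 20 µM, scaled per plate between control wells, above about 37%, limit read from the data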
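Measure: Control-normalized % inhibition with plate pattern correction | Test system: STEP phosphatase, cell-free reaction | Medium: pH 6.0 Bis-Tris with DTT and Tween 20 | Technique: Fluorescence, 480/540 nm | Times: Reaction 20 min, ambient temperature | Doses: Single compound dose of 20 µM, 1% DMSO final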
Rpn11 inh: Rpn11 (PSMD14) deubiquitinase inhibitors, primary screen, biochemical, fluorescence polarization, uHTS. AID 588493, 2011. inhibition, % at 20 µM. 26S proteasome non-ATPase regulatory subunit 14 (Homo sapiens), O00487. human 26S proteasome, Ub4-pepOG fluorescence polarization; 20S core pre-blocked with epoxomicin. 360,000 tested, 0.59% active;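 active = inhibition at 20 µM, scaled to each plate's controls, above about 33%, limit read from the data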
Rpn11 confirm: Rpn11 (PSMD14) deubiquitinase inhibitors, confirmation, biochemical, fluorescence polarization, single concentration | purified human 26S proteasome, Ub4-pepOG fluorescence polarization; proteasome pretreated with epoxomicin | 1,900 tested, 29% active | AID 602318, 2012 | shares compounds with Rpn11 inh | inhibition, % at 20 µM
MMP-2 counter: MMP-2 enzyme inhibition, confirmation, counter-screen for RPN11 inhibitor project, biochemical, fluorescence, single concentration; inhibition, % at 20 µM; recombinant MMP-2, FRET peptide cleavage fluorescence; AID 602330, 2012; 1,900 tested, 4% active; shares compounds with Rpn11 inh;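 note: human MMP-2 activated beforehand with APMA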
Thrombin FP: bovine thrombin protease inhibition, confirmation, counter-screen for Rpn11 inhibitor project, biochemical, fluorescence polarization, single concentration; shares compounds with Rpn11 inh; bovine thrombin cleavage of Ub4-pepOG; inhibition, % at 20 µM; 1,900 tested, 13% active; AID 602333, 2012;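 active = mean inhibition at least 40% at 20 µM, or signal 3 deviations below plate average, so some actives read negative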
Target sequence (P00735 whole entry, looked up): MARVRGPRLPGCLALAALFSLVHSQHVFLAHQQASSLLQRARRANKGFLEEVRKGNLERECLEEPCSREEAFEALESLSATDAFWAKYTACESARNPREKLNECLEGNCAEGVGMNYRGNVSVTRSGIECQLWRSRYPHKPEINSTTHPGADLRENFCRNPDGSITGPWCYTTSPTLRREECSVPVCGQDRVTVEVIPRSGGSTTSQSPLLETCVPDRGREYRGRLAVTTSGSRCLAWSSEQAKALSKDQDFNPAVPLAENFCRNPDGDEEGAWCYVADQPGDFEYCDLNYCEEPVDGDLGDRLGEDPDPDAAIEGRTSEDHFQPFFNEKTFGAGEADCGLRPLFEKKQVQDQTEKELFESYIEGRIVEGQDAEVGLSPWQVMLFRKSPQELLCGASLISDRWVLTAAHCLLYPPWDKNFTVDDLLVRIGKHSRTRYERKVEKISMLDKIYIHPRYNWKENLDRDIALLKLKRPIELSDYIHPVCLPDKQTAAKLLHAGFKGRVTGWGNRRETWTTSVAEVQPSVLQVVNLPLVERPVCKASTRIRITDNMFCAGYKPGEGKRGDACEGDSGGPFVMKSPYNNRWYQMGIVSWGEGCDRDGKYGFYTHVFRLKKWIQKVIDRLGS
Numbers stand for hits; - = inactive; . = not tested or not shown; + = active, no number. Cut-off read from the data, not from the text of the source, unless noted: active = inhibition above about 40%; inactive = the rest.

SMILES	LMPTP block	Scp-1 inhibitor	SUMO1 PPI mod	DNMT1 inh	STEP block	Rpn11 inh	Rpn11 confirm	MMP-2 counter	Thrombin FP
COc1cccc(N2CCN(Cc3nc4scc(-c5ccccc5)c4c(=O)[nH]3)CC2)c1	-	-	-	-	-	53	-	-	-
O=C(COC(=O)c1ccc(O)cc1)Nc1ccc(N2CCCCC2)cc1	-	-	-	-	-	56	-	-	-
CC(C)(C)S(=O)N1Cc2cc(C(=O)N[C@@H]3CCN(Cc4ccccc4)C3)nc(-c3cccc(-c4cc5ccccc5o4)c3)c2[C@@H]1CCO (stereo partly specified)	-	.	-	-	-	68	-	-	-
CN(C)CCCNc1ccc(-c2n[nH]c(=O)c3ccccc23)cc1[N+](=O)[O-]	-	-	-	-	-	56.1	-	-	-
COCCOC(=O)C1=C(C)NC(=O)NC1c1c(OC)ncnc1OC (stereo unspecified)	-	-	-	-	-	164	-	-	-
Cc1cc(C(=O)COC(=O)c2ccc(NC(=O)CC#N)cc2)c(C)n1CCc1ccc(F)cc1	-	-	-	-	-	52.9	-	-	-
CN1C(=O)/C(=C\C=C2/CCCN2C)N(C)C1=S	-	-	-	-	-	76.8	74.5	-	60.3
COc1ccc(S(=O)(=O)NC(C)c2ccc3c(c2)OCCO3)cc1 (stereo unspecified)	-	.	-	-	-	-	.	.	.
O=C(CSc1nncc2ccccc12)Nc1cccc(C(=O)O)c1	-	-	-	-	-	-	.	.	.
COC(=O)CCCn1cc(CN2CC(N(C)C)CS2(=O)=O)nn1 (stereo unspecified)	-	.	-	.	.	.	.	.	.
O/N=C1\CCC\C1=C/c1ccco1	-	-	-	-	-	-	.	.	.
COc1ccc(NC(=O)c2nc(S(=O)(=O)Cc3cccc(C)c3)ncc2Cl)c(OC)c1	-	-	-	-	-	41	-	-	-
N#Cc1ccccc1Cn1cc(/C=N/Nc2ccc([N+](=O)[O-])cn2)c2ccccc21	-	-	-	-	-	60	-	-	-
COc1cccc(NC(=O)CN(C)C(=O)c2cc3c(s2)CCC(C)C3)c1 (stereo unspecified)	-	-	-	-	-	-	.	.	.
CCOC(=O)c1c(NC(=O)C(C)OC(=O)C2=COCCO2)sc2c1CCCC2 (stereo unspecified)	-	-	-	-	-	-	.	.	.
COc1ccc(-n2c(C)cc(/C=C3\C(=N)N4N=C(CC(=O)N5CCOCC5)SC4=NC3=O)c2C)c(OC)c1	-	-	-	-	-	42.7	-	-	-
CCOC(=O)c1noc(C)c1C(=O)Nc1cccc(F)c1	-	-	-	-	-	83	-	-	-
O=[N+]([O-])c1ccc(N/N=C\c2cccn2-c2ccccc2)nc1	-	-	-	-	-	58	44	-	-
COc1cc(/C=C2/SC(=S)N(CC(=O)Nc3nc4ccccc4s3)C2=O)cc(OC)c1OC	-	-	-	-	-	51	52	-	-
COC(=O)c1sc(N2C(=O)C(O)=C(C(=O)c3ccc(C)o3)C2c2ccc([N+](=O)[O-])cc2)nc1C (stereo unspecified)	-	-	-	-	-	-	.	.	.
COC(=O)c1sc2nc(CN3CCN(c4cccc(C(F)(F)F)c4)CC3)[nH]c(=O)c2c1C	-	-	-	-	-	62	-	-	-
CCOC(=O)C1(C(=O)OCC)NC(=O)CC1C(C)C (stereo unspecified)	-	-	-	-	-	-	.	.	.
CCO/C(C)=N/Oc1cncnc1	-	.	-	-	-	-	.	.	.
C/C=C/c1cnc2c(c1)C(=O)N([C@H](C)CO)C[C@@H](C)[C@@H](CN(C)C(=O)NC1CCCC1)O2	-	.	-	-	-	-	.	.	.
O=C(CCC(=O)c1cccs1)NCc1cccc(Cl)c1	-	-	-	-	-	-	.	.	.
SMILES	LMPTP block	Scp-1 inhibitor	SUMO1 PPI mod	DNMT1 inh	STEP block	Rpn11 inh	Rpn11 confirm	MMP-2 counter	Thrombin FP
O=S(=O)(c1cccc2ccccc12)N1CCSC1	-	-	-	-	-	-	.	.	.
COc1ccc(Cn2nnnc2C(c2cccs2)N2CCN(c3ccccc3)CC2)cc1 (stereo unspecified)	-	-	-	-	-	-	.	.	.
CC1=CC(C)(C)NC(=S)N1c1cccc2cc(S(=O)(=O)O)ccc12	-	-	-	-	-	-	.	.	.
COc1cc(/C=C/c2ccc3cccc(O)c3n2)c(Br)cc1O	-	.	-	-	-	39	-	-	-
N=C1/C(=C\c2ccc(-c3cccc(C(=O)O)c3)o2)C(=O)N=C2SC=C(c3ccccc3)N12	80	72	89	90	-	108	149	-	51
COCCNC(=O)c1c(N)n(CCCn2ccnc2)c2nc3ccccc3nc12	-	-	-	-	-	40.2	-	-	-
Nc1c(C(=O)NCCN2CCOCC2)c2nc3ccccc3nc2n1CCc1ccccc1	-	-	-	-	-	31.6	-	-	-
O=C(C[n+]1ccccc1)Nc1ccc(Cl)c([N+](=O)[O-])c1	-	-	-	-	-	-	.	.	.
Cc1ccc(-c2nnc(CN3CCCCC3C)o2)cc1 (stereo unspecified)	-	-	-	-	-	-	.	.	.
C#Cc1ccc([C@@H]2C=C(C(=O)NCc3ccccc3)O[C@H](OCc3ccc(CO)cc3)C2)cc1	-	-	-	-	-	-	.	.	.
CC(C)Nc1nc(NC(C)C)nc(SCC(N)=O)n1	-	-	-	-	-	-	.	.	.
COc1ccc(/C=N/NC(=O)c2cccnc2)cc1CN1CCCc2ccccc21	-	-	-	-	-	-	.	.	.
Cc1ccc(NC(=O)Cn2c(O)c(N=NC(=O)c3cc4ccccc4cc3O)c3ccccc32)cc1	-	-	-	-	-	-	.	.	.
CN(C)S(=O)(=O)c1cccc(NC(=O)c2cc3c(=O)n4ccccc4nc3s2)c1	-	-	-	-	-	85.3	-	-	-
